# Active and inactive are the calls of the source. The rule behind the calls is not given here.
# Columns and labels:
# A549 [1] = test: Antiproliferative activity against human A549 cells at 100 uM after 72 hrs by MTT assay; format: functional; conditions: A549, 72 h, values are per cent of control
# Method in brief: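 MTT proliferation: A549 grown in medium with 10% FBS to 70-80% confluence, then exposed to compound for 24, 48 or 72 h. MTT added for 3 h at 37 °C, formazan dissolved in 2-propanol, OD 570 nm with 650 nm reference. Expressed as percent of control at 24 h; mean ± SE.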
# A549 [2] = test: Cytotoxicity against human A549 cells after 24 hrs by TB dye exclusion assay; format: functional, cell-based; conditions: A549, 24 h
# A549 [3] = test: Cytotoxicity against human A549 cells after 48 hrs by TB dye exclusion assay; format: functional, cell-based; conditions: A549, 48 h
# A549 [4] = test: Cytotoxicity against human A549 cells after 72 hrs by TB dye exclusion assay; format: functional, cell-based; conditions: A549, 72 h
# A549 [5] = test: Cytotoxicity against human A549 cells after 24 hrs by MTT assay; format: functional, cell-based; conditions: A549, 24 h
# A549 [6] = test: Cytotoxicity against human A549 cells after 48 hrs by MTT assay; format: functional, cell-based; conditions: A549, 48 h
# A549 [7] = test: Cytotoxicity against human A549 cells after 72 hrs by MTT assay; format: functional, cell-based; conditions: A549, 72 h
# A549 [8] = test: Cell cycle arrest in human A549 cells assessed as accumulation at G1 phase at 50 uM after 24 hrs; format: functional
# Method in brief: (§1)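 Flow cytometry of cell cycle: A549 (5 × 10^5 per 60 mm dish) treated next day with 50 or 100 µM for 24, 48 or 72 h. Adherent and floating cells pooled, fixed in PBS-MeOH 1:2 at 4 °C for at least 18 h, then stained 30 min in the dark with PI 50 µg/mL plus RNase A 50 µg/mL. Sub-G1 taken as the subdiploid fraction; at least three runs.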
# A549 [9] = test: Cell cycle arrest in human A549 cells assessed as accumulation at S phase at 50 uM after 24 hrs; format: functional; method in brief: as §1
# A549 [10] = test: Cell cycle arrest in human A549 cells assessed as accumulation at G2/M phase at 50 uM after 24 hrs; format: functional; method in brief: as §1
# A549 [11] = test: Cell cycle arrest in human A549 cells assessed as accumulation at subG1 phase at 50 uM after 24 hrs; format: functional; method in brief: as §1
# A549 [12] = test: Cell cycle arrest in human A549 cells assessed as accumulation at G1 phase at 50 uM after 48 hrs; format: functional; method in brief: as §1
# A549 [13] = test: Cell cycle arrest in human A549 cells assessed as accumulation at S phase at 50 uM after 48 hrs; format: functional; method in brief: as §1
# A549 [14] = test: Cell cycle arrest in human A549 cells assessed as accumulation at G2/M phase at 50 uM after 48 hrs; format: functional; method in brief: as §1
# A549 [15] = test: Cell cycle arrest in human A549 cells assessed as accumulation at subG1 phase at 50 uM after 48 hrs; format: functional; method in brief: as §1
# A549 [16] = test: Induction of apoptosis in human A549 cells assessed as PARP cleavage at 100 uM; format: functional, cell-based
# A549 [17] = test: Cell cycle arrest in human A549 cells assessed as accumulation at G1 phase at 50 uM after 72 hrs; format: functional; method in brief: as §1
# A549 [18] = test: Cell cycle arrest in human A549 cells assessed as accumulation at S phase at 50 uM after 72 hrs; format: functional; method in brief: as §1
# A549 [19] = test: Cell cycle arrest in human A549 cells assessed as accumulation at G2/M phase at 50 uM after 72 hrs; format: functional; method in brief: as §1
# A549 [20] = test: Cell cycle arrest in human A549 cells assessed as accumulation at subG1 phase at 50 uM after 72 hrs; format: functional; method in brief: as §1
# A549 [21] = test: Cell cycle arrest in human A549 cells assessed as accumulation at G1 phase at 100 uM after 24 hrs; format: functional; method in brief: as §1
# A549 [22] = test: Cell cycle arrest in human A549 cells assessed as accumulation at S phase at 100 uM after 24 hrs; format: functional; method in brief: as §1
# A549 [23] = test: Cell cycle arrest in human A549 cells assessed as accumulation at G2/M phase at 100 uM after 24 hrs; format: functional; method in brief: as §1
# A549 [24] = test: Cell cycle arrest in human A549 cells assessed as accumulation at subG1 phase at 100 uM after 24 hrs; format: functional; method in brief: as §1
# A549 [25] = test: Cell cycle arrest in human A549 cells assessed as accumulation at G1 phase at 100 uM after 48 hrs; format: functional; method in brief: as §1
# A549 [26] = test: Cell cycle arrest in human A549 cells assessed as accumulation at S phase at 100 uM after 48 hrs; format: functional; method in brief: as §1
# A549 [27] = test: Cell cycle arrest in human A549 cells assessed as accumulation at G2/M phase at 100 uM after 48 hrs; format: functional; method in brief: as §1
structure (smiles),measurement,setting,value
C=C1OC(=O)/C(=C/CCCCCCCCCCCCC)[C@@H]1O [ISOOBTUSILACTONE A],"growth, % of control at 100 µM",A549 [1],2.75%
same,IC50,A549 [2],4.17 µM
same,IC50,A549 [3],0.891 µM
same,IC50,A549 [4],0.724 µM
same,IC50,A549 [5],5.13 µM
same,IC50,A549 [6],1.95 µM
same,IC50,A549 [7],1.02 µM
same,Activity,A549 [8],51.93%
same,Activity,A549 [9],30.81%
same,Activity,A549 [10],17.26%
same,Activity,A549 [11],16.69%
same,Activity,A549 [12],37.37%
same,Activity,A549 [13],46.72%
same,Activity,A549 [14],15.91%
same,Activity,A549 [15],36.73%
same,Activity,A549 [16],Active
same,Activity,A549 [17],38.62%
same,Activity,A549 [18],47.74%
same,Activity,A549 [19],13.64%
same,Activity,A549 [20],54.08%
same,Activity,A549 [21],42.88%
same,Activity,A549 [22],38.95%
same,Activity,A549 [23],18.18%
same,Activity,A549 [24],25.63%
same,Activity,A549 [25],43.08%
same,Activity,A549 [26],41.33%
same,Activity,A549 [27],15.59%

# From ChEMBL document CHEMBL1157401, “Anticancer activity of isoobtusilactone A from Cinnamomum kotoense: involvement of apoptosis, cell-cycle dysregulation, mitochondria regulation, and reactive oxygen species” (J Nat Prod, 2008)
